Assay results published in ChEMBL document CHEMBL3352664 (Bioorg Med Chem, 2014).
The source made the active and inactive calls. The calls are words filed in the database; no cut-off is given here.

Assays:
Plasmodium falciparum [1] = assay: Antiplasmodial activity against chloroquine-resistant Plasmodium falciparum K1 by Malaria SYBR Green I-nucleic acid staining based fluorescence assay; assay type: functional, organism-based
Outline: (§1)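 SYBR Green I fluorescence assay (MSF). DMSO stock at 5 mg/mL, two-fold serial dilutions in RPMI-1640-FBS, tested in duplicate wells. Parasitized erythrocytes (0.8% parasitaemia, 1.0% cell suspension) incubated 72 h at 37 °C under 5% CO2. Lysis buffer with SYBR Green I added, 1 h at 37 °C. Fluorescence read at 485/530 nm.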

Plasmodium falciparum [2] = assay: Resistance index, ratio of IC50 for chloroquine-resistant Plasmodium falciparum K1 to IC50 for chloroquine-sensitive Plasmodium falciparum 3D7; assay type: functional
Outline: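 Resistance index computed as IC50 (K1) / IC50 (3D7). Both IC50s come from the 72 h SYBR Green I fluorescence assay on P. falciparum-infected erythrocytes, run with two-fold serial dilutions in duplicate wells.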

[3] = Binding affinity to hematin in 40% aqueous DMSO and 20 mM HEPES buffer at pH 7.5 at 25 degC
Plasmodium falciparum [4] = assay: Antiplasmodial activity against chloroquine-sensitive Plasmodium falciparum 3D7 by Malaria SYBR Green I-nucleic acid staining based fluorescence assay; assay type: functional, organism-based; outline: as §1
[5] = Selectivity index, ratio of CC50 for african green monkey Vero cells to IC50 for chloroquine-sensitive Plasmodium falciparum; assay type: functional
Heme = assay: Binding affinity to heme assessed as inhibition of 1-oleoyl-rac-glycerol-induced beta-hematin polymerization by UV spectrophotometry
Plasmodium yoelii [6] = assay: Antimalarial activity against chloroquine-resistant Plasmodium yoelii N-67infected in Swiss Albino mouse assessed as mouse cured on day 28 at 100 mg/kg, po once daily for 7 days measured on day 4 post infection; assay type: functional, organism-based; parameters: dose 100 mg/kg
Outline: (§2)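 P. yoelii N-67 (innately CQ-resistant) infection in Swiss albino mice (22 ± 2 g), 1 × 10^6 parasitized RBC on day 0. Groups of five dosed orally once daily from day 0, 100 mg/kg/day as aqueous suspension with a few drops of Tween 80. Parasitaemia read from thin blood smears every four days. % suppression uses the group mean vs untreated controls. Survival and cure (no parasitaemia) tracked to day 28.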

Plasmodium yoelii [7] = assay: Antimalarial activity against chloroquine-resistant Plasmodium yoelii N-67infected in Swiss Albino mouse assessed as suppression of parasitemia at 100 mg/kg, po once daily for 7 days measured on day 4 post infection; assay type: functional; outline: as §2
Plasmodium yoelii [8] = assay: Antimalarial activity against chloroquine-resistant Plasmodium yoelii N-67infected in Swiss Albino mouse assessed as mouse cured on day 28 at 20 mg/kg, po once daily for 4 days measured on day 4 post infection; assay type: functional, organism-based; parameters: dose 20 mg/kg
Outline: (§3)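 Reference arm in the N-67 P. yoelii Swiss albino mouse model. 1 × 10^6 parasitized RBC given on day 0, five mice per group, oral dosing once daily. Parasitaemia from thin blood smears every four days; % suppression from the group mean vs untreated controls. Survival and cure (no parasitaemia) followed to day 28.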

Plasmodium yoelii [9] = assay: Antimalarial activity against chloroquine-resistant Plasmodium yoelii N-67infected in Swiss Albino mouse assessed as mouse survival on day 28 at 20 mg/kg, po once daily for 4 days measured on day 4 post infection; assay type: functional, organism-based; parameters: dose 20 mg/kg; outline: as §3
Plasmodium yoelii [10] = assay: Antimalarial activity against chloroquine-resistant Plasmodium yoelii N-67infected in Swiss Albino mouse assessed as suppression of parasitemia at 20 mg/kg, po once daily for 4 days measured on day 4 post infection; assay type: functional; conditions: N-67, 96 h; outline: as §3
Plasmodium yoelii [11] = assay: Antimalarial activity against chloroquine-resistant Plasmodium yoelii N-67infected in Swiss Albino mouse assessed as mouse survival on day 28 at 100 mg/kg, po once daily for 7 days measured on day 4 post infection; assay type: functional, organism-based; parameters: dose 100 mg/kg; outline: as §2
Plasmodium yoelii [12] = assay: Antimalarial activity against chloroquine-resistant Plasmodium yoelii N-67infected in Swiss Albino mouse assessed as suppression of parasitemia at 100 mg/kg, po once daily for 4 days measured on day 4 post infection; assay type: functional; conditions: N-67, 96 h; outline: as §2
Plasmodium yoelii [13] = assay: Antimalarial activity against chloroquine-resistant Plasmodium yoelii N-67infected in Swiss Albino mouse assessed as mouse cured on day 28 at 100 mg/kg, po once daily for 4 days measured on day 4 post infection; assay type: functional, organism-based; parameters: dose 100 mg/kg; outline: as §2
Plasmodium yoelii [14] = assay: Antimalarial activity against chloroquine-resistant Plasmodium yoelii N-67infected in Swiss Albino mouse assessed as mouse survival on day 28 at 100 mg/kg, po once daily for 4 days measured on day 4 post infection; assay type: functional, organism-based; parameters: dose 100 mg/kg; outline: as §2

## C[C@H](CCCN1CCCCC1)Nc1ccnc2cc(Cl)ccc12
Plasmodium falciparum [1]
  IC50: 536 nM
Plasmodium falciparum [2]
  Ratio IC50: 10.13
[3]
  log K: 7.19
Plasmodium falciparum [4]
  IC50: 52.9 nM
[5]
  Selectivity Index: 4257
Heme
  IC50: 130000 nM

## C[C@H](CCCN1CCOCC1)Nc1ccnc2cc(Cl)ccc12
Plasmodium falciparum [1]
  IC50: 106 nM
Plasmodium falciparum [2]
  Ratio IC50: 3.76
[3]
  log K: 5.69
Plasmodium falciparum [4]
  IC50: 28.1 nM
[5]
  Selectivity Index: 4186
Heme
  IC50: 150000 nM

## C[C@@H](CCCN1CCCC1)Nc1ccnc2cc(Cl)ccc12
Plasmodium yoelii [6]
  Activity: inactive
Plasmodium falciparum [1]
  IC50: 60.4 nM
Plasmodium falciparum [2]
  Ratio IC50: 3.83
[3]
  log K: 5.19
Plasmodium yoelii [7]
  inhibition in vivo at 100 mg/kg: 100%
Plasmodium falciparum [4]
  IC50: 15.8 nM
[5]
  Selectivity Index: 1469
Heme
  IC50: 180000 nM

## CCN(CC)CCCC(C)Nc1ccnc2cc(Cl)ccc12 (racemic) [CHLOROQUINE]
Plasmodium yoelii [8]
  Activity: inactive
Plasmodium yoelii [9]
  Activity: Active
Plasmodium yoelii [10]
  inhibition in vivo at 20 mg/kg: 99%

## CCN(CC)CCC[C@H](C)Nc1ccnc2cc(Cl)ccc12
Plasmodium yoelii [6]
  Activity: inactive
Plasmodium yoelii [7]
  inhibition in vivo at 100 mg/kg: 100%

## C[C@H](CCCN1CCN(C)CC1)Nc1ccnc2cc(Cl)ccc12
Plasmodium falciparum [1]
  IC50: 105 nM
Plasmodium falciparum [2]
  Ratio IC50: 15.2
[3]
  log K: 5.53
Plasmodium yoelii [7]
  inhibition in vivo at 100 mg/kg: 100%
Plasmodium falciparum [4]
  IC50: 6.92 nM
[5]
  Selectivity Index: 18245
Plasmodium yoelii [11]
  Activity: Active
Heme
  IC50: 180000 nM

## CCN(C)CCC[C@@H](C)Nc1ccnc2cc(Cl)ccc12
Plasmodium falciparum [1]
  IC50: 287 nM
Plasmodium falciparum [2]
  Ratio IC50: 36.92
[3]
  log K: 3.63
Plasmodium falciparum [4]
  IC50: 7.78 nM
[5]
  Selectivity Index: 15838
Heme
  IC50: 140000 nM

## C[C@H](CCCN(C)C)Nc1ccnc2cc(Cl)ccc12
Plasmodium falciparum [1]
  IC50: 202 nM
Plasmodium falciparum [2]
  Ratio IC50: 33.74
[3]
  log K: 5.77
Plasmodium falciparum [4]
  IC50: 6 nM
[5]
  Selectivity Index: 28483
Heme
  IC50: 190000 nM

## CCN(C)CCC[C@H](C)Nc1ccnc2cc(Cl)ccc12
Plasmodium falciparum [1]
  IC50: 258 nM
Plasmodium falciparum [2]
  Ratio IC50: 20.85
[3]
  log K: 5.61
Plasmodium falciparum [4]
  IC50: 12.4 nM
[5]
  Selectivity Index: 26389
Heme
  IC50: 150000 nM

## CCCCCCCCN(CCCCCCCC)CCC[C@@H](C)Nc1ccnc2cc(Cl)ccc12
Plasmodium yoelii [6]
  Activity: inactive
Plasmodium falciparum [1]
  IC50: 126 nM
Plasmodium falciparum [2]
  Ratio IC50: 1.6
[3]
  log K: 5.02
Plasmodium yoelii [7]
  inhibition in vivo at 100 mg/kg: 9.5%
Plasmodium falciparum [4]
  IC50: 78.6 nM
[5]
  Selectivity Index: 44.28
Plasmodium yoelii [11]
  Activity: inactive
Heme
  IC50: 190000 nM

## C[C@@H](CCCN(C)C)Nc1ccnc2cc(Cl)ccc12
Plasmodium falciparum [1]
  IC50: 358 nM
Plasmodium falciparum [2]
  Ratio IC50: 20.88
[3]
  log K: 4.95
Plasmodium falciparum [4]
  IC50: 17.1 nM
[5]
  Selectivity Index: 12483
Heme
  IC50: 150000 nM

## C[C@@H](CCCN1CCN(C)CC1)Nc1ccnc2cc(Cl)ccc12
Plasmodium falciparum [1]
  IC50: 21.8 nM
Plasmodium falciparum [2]
  Ratio IC50: 1.53
[3]
  log K: 4.73
Plasmodium yoelii [7]
  inhibition in vivo at 100 mg/kg: 100%
Plasmodium falciparum [4]
  IC50: 14.2 nM
[5]
  Selectivity Index: 14744
Plasmodium yoelii [11]
  Activity: Active
Heme
  IC50: 140000 nM

## CCN(CC)CCC[C@@H](C)Nc1ccnc2cc(Cl)ccc12 [(R)-CHLOROQUINE]
Plasmodium yoelii [6]
  Activity: inactive
Plasmodium yoelii [7]
  inhibition in vivo at 100 mg/kg: 100%

## C[C@H](CCCN1CCCC1)Nc1ccnc2cc(Cl)ccc12
Plasmodium yoelii [6]
  Activity: inactive
Plasmodium falciparum [1]
  IC50: 125 nM
Plasmodium falciparum [2]
  Ratio IC50: 12.23
[3]
  log K: 6.02
Plasmodium yoelii [7]
  inhibition in vivo at 100 mg/kg: 100%
Plasmodium falciparum [4]
  IC50: 10.2 nM
[5]
  Selectivity Index: 14140
Plasmodium yoelii [11]
  Activity: inactive
Heme
  IC50: 140000 nM

## C[C@@H](CCCN1CCCCC1)Nc1ccnc2cc(Cl)ccc12
Plasmodium falciparum [1]
  IC50: 121 nM
Plasmodium falciparum [2]
  Ratio IC50: 8.09
[3]
  log K: 5.4
Plasmodium falciparum [4]
  IC50: 14.9 nM
[5]
  Selectivity Index: 20154
Heme
  IC50: 150000 nM

## C[C@@H](CCCN1CCOCC1)Nc1ccnc2cc(Cl)ccc12
Plasmodium yoelii [12]
  inhibition in vivo at 100 mg/kg: 99.6%
Plasmodium falciparum [1]
  IC50: 56.8 nM
Plasmodium falciparum [2]
  Ratio IC50: 4.05
[3]
  log K: 6
Plasmodium yoelii [13]
  Activity: inactive
Plasmodium falciparum [4]
  IC50: 14 nM
[5]
  Selectivity Index: 19256
Plasmodium yoelii [14]
  Activity: Active
Heme
  IC50: 190000 nM

## C[C@H](CCCNC(C)(C)C)Nc1ccnc2cc(Cl)ccc12
Plasmodium falciparum [1]
  IC50: > 1560 nM
Plasmodium falciparum [2]
  Ratio IC50: >335
[3]
  log K: 5.71
Plasmodium falciparum [4]
  IC50: 4.66 nM
[5]
  Selectivity Index: 24459
Heme
  IC50: 170000 nM

## CCCCCCCCN(CCCCCCCC)CCC[C@H](C)Nc1ccnc2cc(Cl)ccc12
Plasmodium yoelii [6]
  Activity: inactive
Plasmodium falciparum [1]
  IC50: 7.95 nM
Plasmodium falciparum [2]
  Ratio IC50: 0.084
[3]
  log K: 5.58
Plasmodium yoelii [7]
  inhibition in vivo at 100 mg/kg: 14.5%
Plasmodium falciparum [4]
  IC50: 94.8 nM
[5]
  Selectivity Index: 103.94
Plasmodium yoelii [11]
  Activity: inactive
Heme
  IC50: 200000 nM

## C[C@@H](CCCNC(C)(C)C)Nc1ccnc2cc(Cl)ccc12
Plasmodium falciparum [1]
  IC50: > 1560 nM
Plasmodium falciparum [2]
  Ratio IC50: >47.43
[3]
  log K: 5.04
Plasmodium falciparum [4]
  IC50: 33 nM
[5]
  Selectivity Index: 7100
Heme
  IC50: 150000 nM
